Measurements as given in ChEMBL document CHEMBL4184148 (Bioorg Med Chem Lett, 2017).

Assays:
[1] = target: T1, Aurora kinase A (Homo sapiens, UniProt O14965); assay: Inhibition of recombinant full length His-tagged human Aurora A expressed in baculovirus expression system by Z'LYTE assay
T1 sequence (O14965 whole entry): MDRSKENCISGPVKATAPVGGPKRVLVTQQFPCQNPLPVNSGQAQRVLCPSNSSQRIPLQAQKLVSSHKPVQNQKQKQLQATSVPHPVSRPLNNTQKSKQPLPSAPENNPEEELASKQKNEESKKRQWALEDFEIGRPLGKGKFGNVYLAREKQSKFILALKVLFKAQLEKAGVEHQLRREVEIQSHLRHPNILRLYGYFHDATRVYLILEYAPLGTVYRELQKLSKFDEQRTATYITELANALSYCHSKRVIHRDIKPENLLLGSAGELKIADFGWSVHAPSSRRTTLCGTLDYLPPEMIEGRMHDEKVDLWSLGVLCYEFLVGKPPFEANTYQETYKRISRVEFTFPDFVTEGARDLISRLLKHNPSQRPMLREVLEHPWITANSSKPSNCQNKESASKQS
Method in brief: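 Z'LYTE biochemical kinase assay with ATP at the Km for each kinase. IC50 determined from the assay and reported ± standard error.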

[2] = tested on: HEK293; assay: Cytotoxicity against human HEK293 cells assessed as reduction in cell viability after 72 hrs by CellTiter-Glo assay; assay type: cell-based; details: HEK293, 72 h
Method in brief: (§1)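 Cells were treated across a dose-response range for 72 h, and viability was read by CellTiter-Glo luminescence. Measurements were made in triplicate and reported with standard error.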

[3] = target: Calcium/calmodulin-dependent protein kinase type 1D (Homo sapiens) (UniProt Q8IU85); assay: Binding affinity to wild-type human partial length CAMK1D (M1 to K299 residues) expressed in Escherichia coli BL21 at 1 uM by Kinomescan method relative to control
[4] = target: Calcium/calmodulin-dependent protein kinase type II subunit delta (Homo sapiens) (UniProt Q13557); assay: Binding affinity to wild-type human partial length CAMK2D (M1 to E329 residues) expressed in Escherichia coli BL21 at 1 uM by Kinomescan method relative to control
[5] = target: Serine/threonine-protein kinase Chk1 (Homo sapiens) (UniProt O14757); assay: Binding affinity to wild-type human partial length CHEK1 (M1 to G289 residues) expressed in Escherichia coli BL21 at 1 uM by Kinomescan method relative to control
[6] = target: Death-associated protein kinase 2 (Homo sapiens) (UniProt Q9UIK4); assay: Binding affinity to wild-type human full length DAPK2 (M1 to S370 residues) expressed in Escherichia coli BL21 at 1 uM by Kinomescan method relative to control
Method in brief: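 Run as one kinome-wide competition binding panel with each compound at a single fixed concentration. Results were plotted as a kinome-wide selectivity map.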

[7] = tested on: Epidermal growth factor receptor (Homo sapiens), P00533 [L858R]; assay: Binding affinity to human partial length EGFR L858R mutant (R669 to V1011 residues) expressed in Escherichia coli BL21 at 1 uM by Kinomescan method relative to control
[8] = target: Receptor tyrosine-protein kinase erbB-2 (Homo sapiens) (UniProt P04626); assay: Binding affinity to wild-type human partial length ERBB2 (K646 to V1225 residues) expressed in HEK293 cells at 1 uM by Kinomescan method relative to control; assay type: cell-based
[9] = target: Hormonally up-regulated neu tumor-associated kinase (Homo sapiens) (UniProt P57058); assay: Binding affinity to wild-type human partial length HUNK (A31 to K354 residues) expressed in Escherichia coli BL21 at 1 uM by Kinomescan method relative to control
[10] = target: Serine/threonine-protein kinase PLK1 (Homo sapiens) (UniProt P53350); assay: Binding affinity to wild-type human partial length PLK1 (A33 to F325 residues) expressed in HEK293 cells at 1 uM by Kinomescan method relative to control; assay type: cell-based
[11] = tested on: HCT-116; assay: Cytotoxicity against human HCT116 cells assessed as reduction in cell viability after 72 hrs by CellTiter-Glo assay; assay type: functional, cell-based; details: HCT-116, 72 h; method in brief: as §1
[12] = tested on: HCT-116; assay: Cytotoxicity against human HCT116 cells assessed as reduction in cell viability up to 33.3 uM after 72 hrs by CellTiter-Glo assay relative to control; assay type: functional
[13] = tested on: PC-3; assay: Cytotoxicity against human PC3 cells assessed as reduction in cell viability up to 33.3 uM after 72 hrs by CellTiter-Glo assay relative to control; assay type: functional

Chain of Hormonally up-regulated neu tumor-associated kinase (Homo sapiens) (P57058 whole entry, the tested form may be a part): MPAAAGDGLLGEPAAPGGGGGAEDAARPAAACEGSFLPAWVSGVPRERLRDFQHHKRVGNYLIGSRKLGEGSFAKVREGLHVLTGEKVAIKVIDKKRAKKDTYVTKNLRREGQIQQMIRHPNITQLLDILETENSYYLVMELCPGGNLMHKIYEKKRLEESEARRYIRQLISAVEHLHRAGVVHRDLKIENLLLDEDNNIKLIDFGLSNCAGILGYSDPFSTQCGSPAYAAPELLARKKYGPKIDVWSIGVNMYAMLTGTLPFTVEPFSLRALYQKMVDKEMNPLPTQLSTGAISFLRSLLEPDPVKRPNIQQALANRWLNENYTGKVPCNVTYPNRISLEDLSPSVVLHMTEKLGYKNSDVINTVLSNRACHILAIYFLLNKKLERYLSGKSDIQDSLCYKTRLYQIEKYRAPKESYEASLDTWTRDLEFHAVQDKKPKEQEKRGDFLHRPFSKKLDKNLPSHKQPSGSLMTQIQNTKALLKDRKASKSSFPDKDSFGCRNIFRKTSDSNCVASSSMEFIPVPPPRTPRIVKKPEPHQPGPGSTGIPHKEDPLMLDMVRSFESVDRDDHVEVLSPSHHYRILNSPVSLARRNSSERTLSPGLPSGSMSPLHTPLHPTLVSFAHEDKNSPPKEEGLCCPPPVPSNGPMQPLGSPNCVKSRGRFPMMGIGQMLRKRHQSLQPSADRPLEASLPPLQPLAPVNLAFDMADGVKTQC
Chain of Serine/threonine-protein kinase Chk1 (Homo sapiens) (O14757 whole entry, the tested form may be a part): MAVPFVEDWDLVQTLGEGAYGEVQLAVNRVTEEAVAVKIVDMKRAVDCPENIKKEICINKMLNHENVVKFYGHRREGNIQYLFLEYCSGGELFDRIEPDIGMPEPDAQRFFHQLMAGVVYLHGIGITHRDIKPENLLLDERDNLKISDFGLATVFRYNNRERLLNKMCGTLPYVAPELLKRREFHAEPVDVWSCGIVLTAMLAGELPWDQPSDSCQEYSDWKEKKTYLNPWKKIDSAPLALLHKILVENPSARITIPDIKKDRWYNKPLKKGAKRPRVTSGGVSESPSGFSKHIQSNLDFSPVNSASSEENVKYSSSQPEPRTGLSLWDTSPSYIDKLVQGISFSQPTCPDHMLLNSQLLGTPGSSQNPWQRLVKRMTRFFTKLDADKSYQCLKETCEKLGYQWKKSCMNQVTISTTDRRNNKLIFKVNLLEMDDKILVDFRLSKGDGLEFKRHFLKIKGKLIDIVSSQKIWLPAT
Chain of Death-associated protein kinase 2 (Homo sapiens) (Q9UIK4 whole entry, looked up, the tested form may be a part): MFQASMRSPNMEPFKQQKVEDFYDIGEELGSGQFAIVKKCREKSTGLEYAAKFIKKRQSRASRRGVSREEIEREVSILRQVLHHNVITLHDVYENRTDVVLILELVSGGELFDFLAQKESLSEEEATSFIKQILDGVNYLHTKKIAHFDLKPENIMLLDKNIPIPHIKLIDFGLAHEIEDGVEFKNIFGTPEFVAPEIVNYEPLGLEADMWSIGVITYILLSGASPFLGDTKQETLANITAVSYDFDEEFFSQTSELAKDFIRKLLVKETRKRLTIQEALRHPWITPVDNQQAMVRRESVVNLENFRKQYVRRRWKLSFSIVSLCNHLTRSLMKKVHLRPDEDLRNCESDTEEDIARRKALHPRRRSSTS
Chain of Receptor tyrosine-protein kinase erbB-2 (Homo sapiens) (P04626 whole entry, the tested form may be a part): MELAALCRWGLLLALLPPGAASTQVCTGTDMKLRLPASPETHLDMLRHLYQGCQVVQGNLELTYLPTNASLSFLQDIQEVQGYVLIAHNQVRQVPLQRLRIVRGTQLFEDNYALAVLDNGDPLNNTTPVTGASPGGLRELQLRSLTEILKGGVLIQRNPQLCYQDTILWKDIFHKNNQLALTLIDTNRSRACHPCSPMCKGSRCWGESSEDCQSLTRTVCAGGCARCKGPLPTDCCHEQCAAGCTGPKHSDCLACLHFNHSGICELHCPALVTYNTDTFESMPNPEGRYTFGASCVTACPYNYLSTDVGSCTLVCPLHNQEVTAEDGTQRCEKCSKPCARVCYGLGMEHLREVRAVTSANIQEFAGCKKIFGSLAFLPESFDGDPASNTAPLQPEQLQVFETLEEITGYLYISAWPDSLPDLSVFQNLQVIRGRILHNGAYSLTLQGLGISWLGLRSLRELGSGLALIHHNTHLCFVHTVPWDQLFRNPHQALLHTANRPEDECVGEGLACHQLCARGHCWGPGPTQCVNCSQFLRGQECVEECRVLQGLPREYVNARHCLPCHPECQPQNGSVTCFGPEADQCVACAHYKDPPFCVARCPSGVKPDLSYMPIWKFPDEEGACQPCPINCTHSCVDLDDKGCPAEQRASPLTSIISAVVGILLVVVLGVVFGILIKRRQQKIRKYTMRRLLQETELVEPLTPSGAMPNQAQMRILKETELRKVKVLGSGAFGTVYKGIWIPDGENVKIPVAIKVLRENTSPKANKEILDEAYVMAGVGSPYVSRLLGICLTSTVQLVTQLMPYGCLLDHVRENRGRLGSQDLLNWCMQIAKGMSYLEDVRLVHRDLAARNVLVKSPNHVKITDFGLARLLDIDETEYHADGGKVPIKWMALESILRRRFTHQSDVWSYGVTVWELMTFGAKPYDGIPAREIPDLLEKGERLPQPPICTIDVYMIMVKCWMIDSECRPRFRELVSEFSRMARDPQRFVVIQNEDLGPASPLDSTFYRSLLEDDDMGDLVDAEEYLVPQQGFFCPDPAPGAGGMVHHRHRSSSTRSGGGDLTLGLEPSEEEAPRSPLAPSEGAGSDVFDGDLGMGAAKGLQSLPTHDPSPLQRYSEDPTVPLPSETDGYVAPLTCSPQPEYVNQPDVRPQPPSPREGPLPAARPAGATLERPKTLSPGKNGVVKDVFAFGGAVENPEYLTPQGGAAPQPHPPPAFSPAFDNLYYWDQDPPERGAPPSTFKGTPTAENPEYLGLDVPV
Chain of Serine/threonine-protein kinase PLK1 (Homo sapiens) (P53350 whole entry, the tested form may be a part): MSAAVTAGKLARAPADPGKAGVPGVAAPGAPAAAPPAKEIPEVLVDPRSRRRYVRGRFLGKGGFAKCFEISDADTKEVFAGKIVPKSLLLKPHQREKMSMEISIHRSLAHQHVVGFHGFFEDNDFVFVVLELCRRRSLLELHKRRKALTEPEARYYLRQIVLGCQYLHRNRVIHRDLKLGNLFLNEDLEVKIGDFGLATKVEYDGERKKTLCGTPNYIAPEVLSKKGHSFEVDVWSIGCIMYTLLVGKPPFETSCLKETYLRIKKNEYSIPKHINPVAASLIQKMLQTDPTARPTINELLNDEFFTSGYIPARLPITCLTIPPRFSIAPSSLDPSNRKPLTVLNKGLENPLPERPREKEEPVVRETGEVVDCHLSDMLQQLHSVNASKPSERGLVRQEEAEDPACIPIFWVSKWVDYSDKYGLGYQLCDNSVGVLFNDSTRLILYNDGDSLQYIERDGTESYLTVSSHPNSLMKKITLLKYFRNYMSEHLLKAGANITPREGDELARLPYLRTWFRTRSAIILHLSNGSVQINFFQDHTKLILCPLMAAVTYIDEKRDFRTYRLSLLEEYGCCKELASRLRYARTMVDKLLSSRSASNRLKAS
Chain of Calcium/calmodulin-dependent protein kinase type II subunit delta (Homo sapiens) (Q13557 whole entry, the tested form may be a part): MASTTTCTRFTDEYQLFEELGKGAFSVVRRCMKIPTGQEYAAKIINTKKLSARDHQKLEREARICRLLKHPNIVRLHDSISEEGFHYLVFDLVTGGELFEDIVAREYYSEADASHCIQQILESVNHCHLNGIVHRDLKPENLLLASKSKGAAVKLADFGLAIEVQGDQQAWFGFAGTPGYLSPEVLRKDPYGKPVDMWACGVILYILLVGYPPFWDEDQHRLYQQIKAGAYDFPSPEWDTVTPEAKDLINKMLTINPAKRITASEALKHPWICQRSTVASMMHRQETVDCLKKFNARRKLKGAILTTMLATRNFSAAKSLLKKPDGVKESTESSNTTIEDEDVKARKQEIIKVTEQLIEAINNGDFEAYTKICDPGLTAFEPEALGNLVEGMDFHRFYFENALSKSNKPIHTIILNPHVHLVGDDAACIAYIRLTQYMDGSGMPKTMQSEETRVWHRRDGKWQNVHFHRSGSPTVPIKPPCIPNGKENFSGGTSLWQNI
Chain of Calcium/calmodulin-dependent protein kinase type 1D (Homo sapiens) (Q8IU85 whole entry, looked up, the tested form may be a part): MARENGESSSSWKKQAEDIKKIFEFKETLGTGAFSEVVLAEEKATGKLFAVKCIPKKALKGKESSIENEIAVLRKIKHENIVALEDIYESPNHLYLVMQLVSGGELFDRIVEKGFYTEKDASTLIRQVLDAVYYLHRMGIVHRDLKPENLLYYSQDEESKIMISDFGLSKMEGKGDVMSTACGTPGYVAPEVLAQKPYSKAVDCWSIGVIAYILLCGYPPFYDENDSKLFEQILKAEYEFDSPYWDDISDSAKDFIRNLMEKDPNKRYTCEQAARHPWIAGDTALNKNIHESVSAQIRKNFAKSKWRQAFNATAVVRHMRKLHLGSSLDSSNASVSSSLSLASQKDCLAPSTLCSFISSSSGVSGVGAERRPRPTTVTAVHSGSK

SMILES	IC50 [1]	IC50 [2]	Activity [3]	Activity [4]	Activity [5]	Activity [6]	Activity [7]	Activity [8]	Activity [9]	Activity [10]	IC50 [11]	Activity [12]	Activity [13]
CCC(=O)Nc1ccc(C(=O)Nc2ccc(Nc3ncc4c(n3)N(C)c3ccc(C)cc3C(=O)N4C)cc2)cc1	52 nM	100 nM	88%	99%	87%	91%	65%	100%	91%	100%			
C=CC(=O)Nc1ccc(C(=O)Nc2ccc(Nc3ncc4c(n3)N(C)c3ccc(C)cc3C(=O)N4C)cc2)cc1	44 nM		100%	100%	100%	100%	86%	93%	100%	91%	845 nM	50%	50%
